Source: PubChem (several laboratories)
TRPC6 activator – mouse TRPC6 channel activation; Q61143; HEK293-TRPC6 membrane potential dye fluorescence; active compounds read high; B-score at 10 µM; hit rate 0.13% among 310,000; AID 2550;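 active means B-score of the integrated fluorescence ratio above library mean plus 3 SD, and starting fluorescence ratio within library mean plus 5 SD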;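 further: higher score means more depolarization so channel activation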
TRPC4 inh – inhibitors of mouse TRPC4 channel. Q9QUQ5. HEK293 TRPC4beta/mu-opioid, DAMGO-evoked Fluo4 calcium flux; active compounds read low. B-score at 10 µM. hit rate 0.39% among 300,000. AID 2247;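 active means B-score over 3 SD under the library average, no early fluorescence shift, positive overall ratio signal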
Target sequence (Q9QUQ5 whole entry, looked up): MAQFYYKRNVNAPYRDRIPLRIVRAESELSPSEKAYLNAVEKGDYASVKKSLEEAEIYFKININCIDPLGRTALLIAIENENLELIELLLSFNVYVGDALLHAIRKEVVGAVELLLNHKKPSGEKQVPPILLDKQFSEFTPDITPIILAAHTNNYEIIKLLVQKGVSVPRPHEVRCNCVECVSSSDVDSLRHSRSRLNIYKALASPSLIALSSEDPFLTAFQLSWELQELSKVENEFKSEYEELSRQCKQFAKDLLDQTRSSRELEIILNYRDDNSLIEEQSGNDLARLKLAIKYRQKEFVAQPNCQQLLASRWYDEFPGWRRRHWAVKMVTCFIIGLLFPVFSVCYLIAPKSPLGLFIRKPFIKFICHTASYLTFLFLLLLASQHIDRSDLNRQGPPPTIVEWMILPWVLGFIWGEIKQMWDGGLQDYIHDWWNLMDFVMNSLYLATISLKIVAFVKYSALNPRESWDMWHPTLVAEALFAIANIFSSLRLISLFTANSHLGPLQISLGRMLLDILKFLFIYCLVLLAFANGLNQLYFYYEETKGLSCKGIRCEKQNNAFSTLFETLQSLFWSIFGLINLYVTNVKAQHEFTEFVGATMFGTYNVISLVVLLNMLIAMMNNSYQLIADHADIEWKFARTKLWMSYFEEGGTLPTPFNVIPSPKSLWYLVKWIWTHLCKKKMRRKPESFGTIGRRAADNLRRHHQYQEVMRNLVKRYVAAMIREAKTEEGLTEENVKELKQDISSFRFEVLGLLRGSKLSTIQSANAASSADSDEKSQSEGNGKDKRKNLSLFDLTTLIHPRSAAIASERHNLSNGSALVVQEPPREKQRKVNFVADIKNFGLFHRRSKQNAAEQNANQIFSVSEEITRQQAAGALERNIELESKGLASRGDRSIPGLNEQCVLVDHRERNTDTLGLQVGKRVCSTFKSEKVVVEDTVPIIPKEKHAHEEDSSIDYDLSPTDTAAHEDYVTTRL
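Material: HEK293 cells with stable TRPC4beta plus mu-opioid receptor expression; probe or stimulus: DAMGO in two steps, submaximal then maximal; technique: Fluo4 calcium fluorescence by kinetic imaging, 5 s 1 Hz baseline; measure: integrated fluorescence ratio relative to baseline, converted to per-well B score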
TRPC4 potent – allosterically enhances the mouse TRPC4 cation channel; B-score at 10 µM; Q9QUQ5; hit rate 0.42% among 310,000; HEK293 TRPC4beta/mu-opioid, DAMGO EC20, Fluo-4 Ca2+ flux; active compounds read high; AID 2227;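 active means B-score of calcium response area above 5 SD of library B-scores, with initial fluorescence ratio within 5 SD of library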
DNA FID counter – fluorescent intercalator displacement, NS3 helicase counter-screen. hit rate 0.17% among 290,000. AID 1845. inhibition, % at 7.9 µM. DNA fluorescent intercalator displacement, fluorescence; in the data active means inhibition above about 37%;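 further: higher means more ethidium bromide displaced from hairpin DNA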
TRPC4 act – opens the mouse TRPC4 cation channel; Q9QUQ5; HEK293 TRPC4beta/mu-opioid, Fluo4 calcium fluorescence; active compounds read high; B-score at 10 µM; hit rate 0.49% among 310,000; AID 2237;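 active means B-score above 5 SD of library B-scores, and initial fluorescence ratio not above library mean plus 5 SD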;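 further: positive B-score marks a calcium rise read as TRPC4 activation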
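Material: TRPC4beta and mu-opioid receptor HEK293 stable cells | Incubation: 45 min room-temperature Fluo4 loading, 110 s read | Detection: Kinetic Fluo4 calcium fluorescence | Measure: Integrated baseline-normalised fluorescence ratio, converted to per-well B score | Benchmarks: Low control buffer alone, high control maximal DAMGO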
TRPC6 inh – inhibitors of mouse TRPC6 channel; HEK293-TRPC6, membrane potential dye, ACh-evoked depolarization; active compounds read low; B-score at 10 µM; hit rate 1.1% among 310,000;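 active means B-score under library mean minus 3 SD, initial fluorescence not abnormally high, positive integrated signal ratio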;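 further: B-score derived from integrated fluorescence ratio over the kinetic read; more negative B-score means stronger inhibition of depolarization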
Numbers stand for hits; i = inactive; nt = no result given. A selection: hits, their analogues and other compounds. The true share with any hit is near 2.3%.

SMILES | TRPC6 activator | TRPC4 inh | TRPC4 potent | DNA FID counter | TRPC4 act | TRPC6 inh
COC(=O)c1cc(S(=O)(=O)NCCCN2CCCC2=O)cn1C | i | i | i | i | i | i
O=C(c1ccncc1)N1c2ccccc2Sc2ccccc21 | i | i | 26 | i | i | i
Cc1cccc(C(=O)OC2CCCN(C)C2)c1C (configuration not stated) | i | i | i | i | 95 | i
CC1CC(C)CN(CCCNC(=O)c2csc3c2CCCC3)C1 (configuration not stated) | i | i | i | i | 82 | i
COc1ccc(C(c2nnnn2C2CCCC2)N2CCN(c3ccccc3)CC2)cc1 (configuration not stated) | i | -6 | i | i | i | i
COc1ccc(-c2nn(-c3ccccc3)cc2C(=O)NCC2CCCO2)cc1 (configuration not stated) | i | i | i | i | 49 | i
CCOc1ccc(CCNC(=O)c2cccs2)cc1OCC | i | i | i | i | i | i
CCCCN(CC)CCCNC(=O)c1csc2c1CCCCC2 | i | i | i | i | 111 | i
Cc1ccc(-n2cc(CN3CCNC(=O)CC3)c(-c3cccc(C)c3)n2)cc1 | i | i | i | i | i | i
CC(=O)C1=C(O)C(=O)N(Cc2ccccc2)C1c1ccc([N+](=O)[O-])cc1 (configuration not stated) | i | -6 | i | i | i | i
CN(C(=O)C(=O)c1cn(CC(=O)N2CCCC2)c2ccccc12)C1CCCCC1 | i | i | i | i | i | i
C=CCN(c1ccc(C(=O)NCCSc2ccccc2)cc1)S(C)(=O)=O | i | i | i | i | i | i
CN(C)CCOC(c1ccc(Cl)cc1)c1ccccn1 (configuration not stated) | i | i | i | i | i | i
CCCCCCSc1cccc(-c2nc3ccc(C)cn3c2NC2CCCCC2)c1 | i | i | i | nt | i | i
Cc1ccc2c(CN(C)Cc3cccc(Cl)c3)cc(=O)oc2c1C | i | i | 11 | i | i | i
CC1CCc2sc3ncnc(N4CCOCC4)c3c2C1 (configuration not stated) | i | -6 | i | i | i | i
Cc1cc(OCC(=O)N2CCCC2)cc(C)c1Cl | i | i | i | i | 84 | i
COc1cccc(C2=NN(C(=O)c3ccco3)C(c3ccco3)C2)c1 (configuration not stated) | i | -6 | i | i | i | i
O=C(Nc1ccc(Nc2ccccc2)cc1)c1ccc(Br)o1 | i | i | 13 | i | i | i
Cc1cccc(OC(C)C(=O)Nc2ccccc2C(=O)N2CCCCC2)c1 (configuration not stated) | i | i | i | i | i | i
COC(=O)c1cc(CNC(=O)Cc2ccsc2)ccc1OC | i | i | i | i | i | i
COc1ccc(C2NC(=O)NC(c3ccccc3)=C2c2nc3ccccc3s2)cc1 (configuration not stated) | i | i | i | i | i | i
CN1CCCC(OC(=O)c2cc(Cl)ccc2Cl)C1 (configuration not stated) | i | i | 13 | i | 65 | i
O=C(NCC1CCCO1)c1ccc(Cl)c(S(=O)(=O)Nc2ccccc2)c1 (configuration not stated) | i | i | i | i | i | i
Cn1c(-c2cccc([N+](=O)[O-])c2)cnc1NCc1cccc([N+](=O)[O-])c1 | i | i | i | i | i | i
SMILES | TRPC6 activator | TRPC4 inh | TRPC4 potent | DNA FID counter | TRPC4 act | TRPC6 inh
Cc1ccc2[nH]c(C)c(CCN(Cc3cccnc3)C(=S)NC(C)(C)C)c2c1 | i | i | 16 | i | i | i
CCCC(c1nnnn1CC1CCCO1)N1CCN(c2nc3ccccc3s2)CC1 (configuration not stated) | i | i | i | i | i | i
CCOC(=O)C1=C(C)N(C)C(=S)NC1c1ccc(Cl)cc1 (configuration not stated) | i | -6 | i | i | i | i
CC(CNC(=O)c1ccccc1Cl)NC(=O)c1ccccc1Cl (configuration not stated) | i | i | i | nt | i | i
Cc1ccc(-n2c(SCC(=O)Nc3cccc(S(=O)(=O)NC4=NCCCCC4)c3)nc3ccccc3c2=O)cc1 | i | i | i | i | 72 | i
Cc1ccc2[nH]cc(CCNS(=O)(=O)c3ccc(F)cc3)c2c1 | i | i | i | i | i | i
CCOC(=O)c1ccc(NC(=S)N2CCSC2c2ccc(Br)cc2)cc1 (configuration not stated) | i | i | 43 | i | i | i
CCCCCN(C(=O)CCC(=O)OCC(=O)N(C)Cc1ccccc1C)c1c(N)n(CCCC)c(=O)[nH]c1=O | i | i | i | nt | i | i
O=C(NCCNc1ccnc2cc(Cl)ccc12)c1ccccc1F | i | i | i | i | i | i
S=c1[nH]nc(-c2ccncc2)n1/N=C/c1cn(-c2ccccc2)nc1-c1ccccc1 | i | i | 13 | i | i | i
Cn1c(CNC(=O)CNS(=O)(=O)c2ccc(Cl)cc2)cc(=O)n(C)c1=O | i | i | i | i | i | i
O=C(COC(=O)c1cccc([N+](=O)[O-])c1)c1ccc2c(c1)OCO2 | i | -7 | i | nt | i | i
C=CCn1c(/N=C/c2ccc(OC)cc2)nc2ccccc21 | i | i | i | i | i | i
COc1ccc(C(=O)Nc2ccccc2N2CCN(C(=O)c3ccccc3)CC2)cc1Br | i | -6 | i | i | i | i
CN1CCCC(OC(=O)c2cc(F)c(F)c(F)c2F)C1 (configuration not stated) | i | i | i | i | i | i
CCC1CCCCN1C(=O)CCNC(=O)Cn1cnc2ccccc2c1=O (configuration not stated) | i | i | i | i | i | i
COc1cccc(NC(=O)CCC(=O)N2CC(C)Oc3ccc(C)cc32)c1 (configuration not stated) | i | -7 | i | i | i | i
CN(C)C(CNC(=O)NC1CCCCC1)c1cccnc1 (configuration not stated) | i | i | i | i | 105 | i
N=c1oc2ccc(Br)cc2cc1C(=O)NC1CCCCCC1 | i | i | i | i | i | i
Nc1ccc(S(=O)(=O)NC2(C(F)(F)F)NC(=O)N(c3ccc(F)cc3)C2=O)cc1 (configuration not stated) | i | i | i | i | i | i
O=C(Nc1ccc(Cl)cc1)Nn1cnnc1 | i | i | i | i | i | i
